Assay results as given in ChEMBL document CHEMBL4052817 (J Med Chem, 2017).
The source made the active and inactive calls. No cut-off for these calls is given here.

Legend:
[1] = target: T1, Cytochrome P450 2C9 (Homo sapiens, UniProt P11712); test: Inhibition of CYP2C9 (unknown origin); assay type: ADME
[2] = target: Cytochrome P450 2D6 (Homo sapiens, UniProt P10635); test: Inhibition of CYP2D6 (unknown origin); assay type: ADME
[3] = target: T2, Cytochrome P450 3A4 (Homo sapiens, UniProt P08684); test: Inhibition of CYP3A4 (unknown origin); assay type: ADME
[4] = target: Tryptophan 2,3-dioxygenase (Homo sapiens, UniProt P48775); test: Inhibition of human TDO2 using tryptophan as substrate after 22 mins by LC-MS/MS method
[5] = target: Indoleamine 2,3-dioxygenase 2 (Homo sapiens) (UniProt Q6ZQW0); test: Inhibition of human recombinant IDO-2 up to 200 uM using tryptophan as substrate after 22 mins by LC-MS/MS method
Method in brief: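 Human IDO2 at 250 nM with inhibitor in duplicate, room temperature, in Mg/Ca-free PBS with 20 mM ascorbate, 10 μM methylene blue, 800 nM catalase, 15 μM tryptophan; HCl stop after 22 min; kynurenine quantified by RapidFire SPE-MS/MS; two replicates, geometric means.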

[6] = system: Mus musculus; test: AUC (infinity) in CD-1 mouse assessed as (R)-3-(5-fluoro-1H-indol-3-yl)pyrrolidine-2,5-dione at 1 mg/kg, iv by LC-MS/MS method; assay type: ADME, organism-based; design: dose 1 mg/kg, route intravenous, time infinity; settings: in vivo
Method in brief: (§1)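 Racemate given as a single 1 mg/kg IV dose to male CD-1 mice, Wistar-Han rats or beagle dogs (n=3 per species). Plasma levels of the (R)-enantiomer measured by chiral LC-MS/MS. Mean AUCinf, CLp, Vss and t1/2 reported.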

[7] = system: Rattus norvegicus; test: AUC (infinity) in Wistar-Han rat assessed as (R)-3-(5-fluoro-1H-indol-3-yl)pyrrolidine-2,5-dione at 1 mg/kg, iv by LC-MS/MS method; assay type: ADME, organism-based; design: dose 1 mg/kg, time infinity, route intravenous; settings: in vivo; method in brief: as §1
[8] = system: Canis familiaris; test: AUC (infinity) in beagle dog assessed as (R)-3-(5-fluoro-1H-indol-3-yl)pyrrolidine-2,5-dione at 1 mg/kg, iv by LC-MS/MS method; assay type: ADME, organism-based, Canis lupus familiaris; design: dose 1 mg/kg, route intravenous, time infinity; settings: in vivo; method in brief: as §1
[9] = system: Canis familiaris; test: Volume of distribution at steady state in beagle dog assessed as (R)-3-(5-fluoro-1H-indol-3-yl)pyrrolidine-2,5-dione at 1 mg/kg, iv by LC-MS/MS method; assay type: ADME, organism-based, Canis lupus familiaris; settings: in vivo
[10] = system: Mus musculus; test: Half life in CD-1 mouse assessed as (R)-3-(5-fluoro-1H-indol-3-yl)pyrrolidine-2,5-dione at 1 mg/kg, iv by LC-MS/MS method; assay type: ADME, organism-based; settings: in vivo; method in brief: as §1
[11] = system: Canis familiaris; test: Half life in beagle dog assessed as (R)-3-(5-fluoro-1H-indol-3-yl)pyrrolidine-2,5-dione at 1 mg/kg, iv by LC-MS/MS method; assay type: ADME, organism-based, Canis lupus familiaris; settings: in vivo
[12] = Intrinsic apparent clearance in rat hepatocytes assessed per million cells; assay type: ADME, cell-based, Hepatocyte
[13] = system: Mus musculus; test: Cmax in CD-1 mouse assessed as (R)-3-(5-fluoro-1H-indol-3-yl)pyrrolidine-2,5-dione at 3 mg/kg, po; assay type: ADME, organism-based; design: dose 3 mg/kg, route oral; settings: in vivo
[14] = system: Canis familiaris; test: Cmax in beagle dog assessed as (R)-3-(5-fluoro-1H-indol-3-yl)pyrrolidine-2,5-dione at 3 mg/kg, po; assay type: ADME, organism-based, Canis lupus familiaris; design: dose 3 mg/kg, route oral; settings: in vivo
[15] = system: Rattus norvegicus; test: Tmax in Wistar-Han rat assessed as (R)-3-(5-fluoro-1H-indol-3-yl)pyrrolidine-2,5-dione at 3 mg/kg, po; assay type: ADME, organism-based; settings: in vivo
[16] = system: Canis familiaris; test: Tmax in beagle dog assessed as (R)-3-(5-fluoro-1H-indol-3-yl)pyrrolidine-2,5-dione at 3 mg/kg, po; assay type: ADME, organism-based, Canis lupus familiaris; settings: in vivo
[17] = system: Canis familiaris; test: AUC (infinity) in beagle dog assessed as (R)-3-(5-fluoro-1H-indol-3-yl)pyrrolidine-2,5-dione at 3 mg/kg, po; assay type: ADME, organism-based, Canis lupus familiaris; design: dose 3 mg/kg, route oral, time infinity; settings: in vivo
[18] = system: Mus musculus; test: Half life in CD-1 mouse assessed as (R)-3-(5-fluoro-1H-indol-3-yl)pyrrolidine-2,5-dione at 3 mg/kg, po; assay type: ADME, organism-based; settings: in vivo
[19] = system: Rattus norvegicus; test: Half life in Wistar-Han rat assessed as (R)-3-(5-fluoro-1H-indol-3-yl)pyrrolidine-2,5-dione at 3 mg/kg, po; assay type: ADME, organism-based; settings: in vivo
[20] = system: Mus musculus; test: Oral bioavailability in CD-1 mouse assessed as (R)-3-(5-fluoro-1H-indol-3-yl)pyrrolidine-2,5-dione at 3 mg/kg; assay type: ADME, organism-based; settings: in vivo
[21] = system: Rattus norvegicus; test: Oral bioavailability in Wistar-Han rat assessed as (R)-3-(5-fluoro-1H-indol-3-yl)pyrrolidine-2,5-dione at 3 mg/kg; assay type: ADME, organism-based; settings: in vivo
[22] = Ratio of unbound drug level in brain to plasma in po dosed rat assessed as (R)-3-(5-fluoro-1H-indol-3-yl)pyrrolidine-2,5-dione; assay type: ADME, organism-based
Method in brief: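 Racemate dosed orally to rats; active enantiomer measured in brain, CSF and plasma; total brain/plasma ratio and unbound brain/unbound plasma ratio calculated.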

[23] = Drug excretion in rat bile assessed as (R)-3-(5-fluoro-1H-indol-3-yl)pyrrolidine-2,5-dione; assay type: ADME; settings: in vivo
Method in brief: (§2)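 Racemate dosed to rats (urine and bile collected) and to dogs (urine collected). The percentage of the dose excreted as unchanged (R)-enantiomer was measured.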

[24] = Drug excretion in dog urine assessed as (R)-3-(5-fluoro-1H-indol-3-yl)pyrrolidine-2,5-dione; assay type: ADME, Canis lupus familiaris; settings: in vivo; method in brief: as §2
[25] = Drug metabolism in mouse hepatocytes assessed as oxidation; assay type: ADME, cell-based, Hepatocyte
[26] = Drug metabolism in dog hepatocytes assessed as oxidation; assay type: ADME, cell-based, Canis lupus familiaris, Hepatocyte
[27] = Drug metabolism in mouse hepatocytes assessed as hydrolysis; assay type: ADME, cell-based, Hepatocyte
[28] = Drug metabolism in dog hepatocytes assessed as hydrolysis; assay type: ADME, cell-based, Canis lupus familiaris, Hepatocyte
[29] = target: T1, Cytochrome P450 2C9; test: Time/NADPH-dependent inhibition of CYP2C9 (unknown origin); assay type: ADME
[30] = target: Cytochrome P450 2C19 (Homo sapiens, UniProt P33261); test: Time/NADPH-dependent inhibition of CYP2C19 (unknown origin); assay type: ADME
[31] = target: T2, Cytochrome P450 3A4; test: Time/NADPH-dependent inhibition of CYP3A4 (unknown origin); assay type: ADME
[32] = target: T1, Cytochrome P450 2C9; test: Time-dependent inhibition of CYP2C9 (unknown origin); assay type: ADME
[33] = Inhibition of human p-gp transfected in MDCK cells assessed as decrease in digoxin transport; assay type: cell-based
[34] = target: Broad substrate specificity ATP-binding cassette transporter ABCG2 (Homo sapiens, UniProt Q9UNQ0); test: Inhibition of BCRP (unknown origin) transfected in MDCK cells assessed as decrease in pitavastatin transport; assay type: cell-based
[35] = system: Hepatocyte; test: Induction of CYP3A4 mRNA expression in human hepatocytes at <100 uM; assay type: ADME, cell-based
[36] = system: Hepatocyte; test: Induction of CYP2B6 mRNA expression in human hepatocytes at <100 uM; assay type: ADME, cell-based
[37] = system: Mus musculus; test: In vivo inhibition of human IDO-1 expressed in non-tumor-bearing mouse assessed as reduction in plasma L-kynurenine levels at >= 200 mg/kg after 1 hr relative to control; assay type: functional
[38] = system: Panc02; test: Antitumor activity against mouse Pan02 tumor model administered as monotherapy; assay type: functional
[39] = system: 4T1; test: Antitumor activity against mouse 4T1 tumor model administered as monotherapy; assay type: functional
[40] = system: Renca; test: Antitumor activity against mouse Renca tumor model administered as monotherapy; assay type: functional
[41] = system: CT26; test: Antitumor activity against mouse CT26 tumor model administered as […] co-treated with anti-PDL1 mAb; assay type: functional

T1 sequence (P11712 whole entry): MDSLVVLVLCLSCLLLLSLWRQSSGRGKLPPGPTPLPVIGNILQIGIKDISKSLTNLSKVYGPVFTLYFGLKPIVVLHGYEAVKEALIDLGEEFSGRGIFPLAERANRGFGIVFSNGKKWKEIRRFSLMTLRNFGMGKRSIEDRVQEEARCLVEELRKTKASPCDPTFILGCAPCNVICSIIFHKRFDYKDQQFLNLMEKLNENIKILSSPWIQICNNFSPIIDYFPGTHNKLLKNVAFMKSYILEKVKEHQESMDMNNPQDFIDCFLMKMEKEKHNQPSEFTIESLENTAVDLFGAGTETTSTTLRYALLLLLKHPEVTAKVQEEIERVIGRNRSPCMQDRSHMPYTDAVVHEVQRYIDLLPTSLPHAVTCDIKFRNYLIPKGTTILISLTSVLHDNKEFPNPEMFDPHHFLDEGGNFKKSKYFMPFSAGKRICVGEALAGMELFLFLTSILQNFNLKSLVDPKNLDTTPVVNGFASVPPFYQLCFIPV
T2 sequence (P08684 whole entry): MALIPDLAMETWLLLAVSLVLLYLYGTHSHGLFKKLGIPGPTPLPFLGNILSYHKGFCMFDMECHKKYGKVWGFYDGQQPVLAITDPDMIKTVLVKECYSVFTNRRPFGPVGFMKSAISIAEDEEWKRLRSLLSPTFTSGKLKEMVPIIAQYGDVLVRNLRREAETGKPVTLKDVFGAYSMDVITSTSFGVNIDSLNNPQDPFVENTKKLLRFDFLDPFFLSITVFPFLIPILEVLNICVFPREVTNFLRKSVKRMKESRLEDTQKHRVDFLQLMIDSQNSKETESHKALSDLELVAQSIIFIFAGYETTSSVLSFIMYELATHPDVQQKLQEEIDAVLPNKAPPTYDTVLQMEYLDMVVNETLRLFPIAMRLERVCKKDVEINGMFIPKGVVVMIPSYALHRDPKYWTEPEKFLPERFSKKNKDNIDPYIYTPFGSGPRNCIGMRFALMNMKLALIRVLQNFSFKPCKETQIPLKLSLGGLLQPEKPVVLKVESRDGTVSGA
Chain of Broad substrate specificity ATP-binding cassette transporter ABCG2 (Q9UNQ0 whole entry): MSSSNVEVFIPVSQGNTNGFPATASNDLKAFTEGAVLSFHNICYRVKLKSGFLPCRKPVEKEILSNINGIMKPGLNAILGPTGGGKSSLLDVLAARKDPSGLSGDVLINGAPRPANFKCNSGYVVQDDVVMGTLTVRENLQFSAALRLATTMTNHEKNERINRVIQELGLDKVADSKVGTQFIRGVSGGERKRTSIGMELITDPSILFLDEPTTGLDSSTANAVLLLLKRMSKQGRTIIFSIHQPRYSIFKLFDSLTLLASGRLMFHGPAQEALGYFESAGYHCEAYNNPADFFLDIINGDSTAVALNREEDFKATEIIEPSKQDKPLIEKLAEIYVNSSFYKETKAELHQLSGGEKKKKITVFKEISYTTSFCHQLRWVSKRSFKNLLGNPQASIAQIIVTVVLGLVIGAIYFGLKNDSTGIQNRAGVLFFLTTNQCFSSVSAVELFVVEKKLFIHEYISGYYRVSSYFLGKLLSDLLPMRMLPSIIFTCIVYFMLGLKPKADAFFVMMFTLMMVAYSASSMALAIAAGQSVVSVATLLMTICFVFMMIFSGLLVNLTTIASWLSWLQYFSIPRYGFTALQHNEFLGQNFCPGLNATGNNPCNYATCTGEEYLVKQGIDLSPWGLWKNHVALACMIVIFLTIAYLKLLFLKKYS
Chain of Tryptophan 2,3-dioxygenase (P48775 whole entry): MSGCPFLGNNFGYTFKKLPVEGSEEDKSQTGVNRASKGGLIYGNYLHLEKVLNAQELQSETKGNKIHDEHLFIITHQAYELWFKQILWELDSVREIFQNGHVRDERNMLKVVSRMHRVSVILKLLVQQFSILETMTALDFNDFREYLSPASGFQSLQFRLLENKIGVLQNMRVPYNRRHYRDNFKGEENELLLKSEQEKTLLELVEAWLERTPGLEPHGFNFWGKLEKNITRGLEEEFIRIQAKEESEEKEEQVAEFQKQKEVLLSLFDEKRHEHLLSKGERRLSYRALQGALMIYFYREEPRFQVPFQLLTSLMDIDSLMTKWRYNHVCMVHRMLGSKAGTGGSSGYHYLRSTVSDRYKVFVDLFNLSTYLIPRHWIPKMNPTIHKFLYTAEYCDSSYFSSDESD
Chain of Indoleamine 2,3-dioxygenase 2 (Homo sapiens) (Q6ZQW0 whole entry): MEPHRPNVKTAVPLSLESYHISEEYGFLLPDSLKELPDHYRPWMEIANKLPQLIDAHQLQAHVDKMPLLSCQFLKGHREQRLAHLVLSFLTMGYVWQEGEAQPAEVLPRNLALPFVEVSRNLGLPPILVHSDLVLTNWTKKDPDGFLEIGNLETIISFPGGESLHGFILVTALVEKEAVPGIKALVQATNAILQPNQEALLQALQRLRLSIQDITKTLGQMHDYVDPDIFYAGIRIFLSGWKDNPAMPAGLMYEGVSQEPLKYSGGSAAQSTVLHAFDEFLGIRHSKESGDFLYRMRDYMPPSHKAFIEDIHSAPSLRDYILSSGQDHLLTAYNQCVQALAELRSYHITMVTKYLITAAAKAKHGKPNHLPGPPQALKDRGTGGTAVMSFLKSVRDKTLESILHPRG
Chain of Cytochrome P450 2D6 (P10635 whole entry): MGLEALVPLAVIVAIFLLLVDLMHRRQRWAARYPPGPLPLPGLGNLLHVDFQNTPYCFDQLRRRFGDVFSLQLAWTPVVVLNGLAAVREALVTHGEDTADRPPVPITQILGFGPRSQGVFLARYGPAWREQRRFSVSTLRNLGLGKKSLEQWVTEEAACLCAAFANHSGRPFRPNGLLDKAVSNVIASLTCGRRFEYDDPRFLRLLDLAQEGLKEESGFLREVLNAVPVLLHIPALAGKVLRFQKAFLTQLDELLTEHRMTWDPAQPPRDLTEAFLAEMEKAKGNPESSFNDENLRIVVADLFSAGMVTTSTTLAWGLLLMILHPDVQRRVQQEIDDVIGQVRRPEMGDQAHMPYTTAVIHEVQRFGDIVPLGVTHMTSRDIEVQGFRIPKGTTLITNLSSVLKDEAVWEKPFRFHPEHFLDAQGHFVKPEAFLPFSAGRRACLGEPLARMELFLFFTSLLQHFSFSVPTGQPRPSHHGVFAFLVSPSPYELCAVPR
Chain of Cytochrome P450 2C19 (P33261 whole entry): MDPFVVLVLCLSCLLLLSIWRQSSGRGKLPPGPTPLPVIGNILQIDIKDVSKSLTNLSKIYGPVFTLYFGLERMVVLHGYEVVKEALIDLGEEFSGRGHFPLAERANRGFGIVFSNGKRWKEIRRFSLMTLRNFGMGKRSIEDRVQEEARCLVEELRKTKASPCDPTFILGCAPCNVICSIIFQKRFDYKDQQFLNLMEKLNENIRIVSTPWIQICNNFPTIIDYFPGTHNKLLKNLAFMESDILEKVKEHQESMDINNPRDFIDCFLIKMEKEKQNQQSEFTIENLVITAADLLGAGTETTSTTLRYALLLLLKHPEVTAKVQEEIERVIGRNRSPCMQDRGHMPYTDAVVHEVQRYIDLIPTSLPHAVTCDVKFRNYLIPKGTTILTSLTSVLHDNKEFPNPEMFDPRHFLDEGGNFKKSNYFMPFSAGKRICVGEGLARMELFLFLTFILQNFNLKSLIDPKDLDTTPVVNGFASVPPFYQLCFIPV

IC50 [1]: > 100 µM
IC50 [2]: > 100 µM
IC50 [3]: > 100 µM
IC50 [4]: 140 µM
inhibition [5]: inactive
AUC [6]: 1160 ng·h/mL
AUC [7]: 2520 ng·h/mL
AUC [8]: 423 ng·h/mL
Vdss [9]: 0.957 L/kg
t1/2 [10]: 2.5 h
t1/2 [11]: 0.802 h
CLH(app) [12]: 2.3 µL/min
Cmax [13]: 538 ng/mL
Cmax [14]: 219 ng/mL
Tmax [15]: 1.3 h
Tmax [16]: 0.25 h
AUC [17]: 237 ng·h/mL
t1/2 [18]: 2.48 h
t1/2 [19]: 2.42 h
F [20]: 59.3%
F [21]: 94%
K(p,uu,brain) [22]: 0.2
Drug excretion [23]: < 1 %ID
Drug excretion [24]: < 1 %ID
Drug metabolism [25]: Metabolite_Detected
Drug metabolism [26]: Metabolite_Detected
Drug metabolism [27]: Metabolite_Detected
Drug metabolism [28]: Metabolite_Detected
inhibition (INH) [29]: Not Active
inhibition (INH) [30]: Not Active
inhibition (INH) [31]: Not Active
TDI [32]: Not Active
IC50 [33]: > 300 µM
IC50 [34]: 65.4 µM
Activity [35]: Not Active
Activity [36]: Not Active
SMILES: O=C1CC(c2c[nH]c3ccc(F)cc23)C(=O)N1 (stereo unspecified) [PF-06840003]
inhibition (INH) [37]: >=54%
Activity [38]: Active
Activity [39]: Active
Activity [40]: Active
Activity [41]: Active
